According to ChEMBL document CHEMBL1145214, “Synthesis, structure-activity relationships at the GABA(A) receptor in rat brain, and differential electrophysiological profile at the recombinant human GABA(A) receptor of a series of substituted 1,2-diphenylimidazoles” (J Med Chem, 2005):

Key:
[1] = target: T1, GABA A receptor alpha-2/beta-2/gamma-2 (Homo sapiens, UniProt P18507+P47869+P47870); assay: Effective concentration against GABA-evoked chloride currents mediated by human Gamma-aminobutyric acid GABA-A receptor alpha2-beta2-gamma2L expressed in Xenopus oocytes; assay type: cell-based, Oocyte
T1 sequence (P47870 whole entry): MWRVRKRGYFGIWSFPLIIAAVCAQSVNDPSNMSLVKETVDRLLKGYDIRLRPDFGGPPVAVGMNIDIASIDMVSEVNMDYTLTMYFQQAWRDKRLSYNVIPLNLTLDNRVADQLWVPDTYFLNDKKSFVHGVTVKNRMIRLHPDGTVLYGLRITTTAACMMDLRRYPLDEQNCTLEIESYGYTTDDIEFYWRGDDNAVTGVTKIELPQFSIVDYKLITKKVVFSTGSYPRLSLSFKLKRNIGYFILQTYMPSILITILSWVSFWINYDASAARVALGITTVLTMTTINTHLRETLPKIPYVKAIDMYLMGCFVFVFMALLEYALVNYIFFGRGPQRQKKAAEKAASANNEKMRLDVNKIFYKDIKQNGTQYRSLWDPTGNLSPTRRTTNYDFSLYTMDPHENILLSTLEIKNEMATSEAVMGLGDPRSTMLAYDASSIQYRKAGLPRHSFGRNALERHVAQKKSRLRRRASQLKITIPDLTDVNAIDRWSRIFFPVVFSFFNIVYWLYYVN
T1 sequence (P18507 whole entry): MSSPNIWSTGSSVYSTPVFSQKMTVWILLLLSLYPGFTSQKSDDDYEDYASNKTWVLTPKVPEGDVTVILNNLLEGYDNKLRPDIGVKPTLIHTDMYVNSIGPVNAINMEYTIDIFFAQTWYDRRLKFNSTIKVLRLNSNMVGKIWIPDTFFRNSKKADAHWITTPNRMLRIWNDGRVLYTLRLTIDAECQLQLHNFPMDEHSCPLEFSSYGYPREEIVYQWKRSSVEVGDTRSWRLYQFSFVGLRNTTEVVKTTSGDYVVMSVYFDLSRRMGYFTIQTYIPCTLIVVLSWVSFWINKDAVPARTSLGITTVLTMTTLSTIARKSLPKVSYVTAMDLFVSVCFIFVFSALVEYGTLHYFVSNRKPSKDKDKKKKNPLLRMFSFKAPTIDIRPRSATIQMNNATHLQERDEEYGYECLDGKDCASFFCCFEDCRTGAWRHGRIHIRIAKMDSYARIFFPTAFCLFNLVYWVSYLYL
T1 sequence (P47869 whole entry): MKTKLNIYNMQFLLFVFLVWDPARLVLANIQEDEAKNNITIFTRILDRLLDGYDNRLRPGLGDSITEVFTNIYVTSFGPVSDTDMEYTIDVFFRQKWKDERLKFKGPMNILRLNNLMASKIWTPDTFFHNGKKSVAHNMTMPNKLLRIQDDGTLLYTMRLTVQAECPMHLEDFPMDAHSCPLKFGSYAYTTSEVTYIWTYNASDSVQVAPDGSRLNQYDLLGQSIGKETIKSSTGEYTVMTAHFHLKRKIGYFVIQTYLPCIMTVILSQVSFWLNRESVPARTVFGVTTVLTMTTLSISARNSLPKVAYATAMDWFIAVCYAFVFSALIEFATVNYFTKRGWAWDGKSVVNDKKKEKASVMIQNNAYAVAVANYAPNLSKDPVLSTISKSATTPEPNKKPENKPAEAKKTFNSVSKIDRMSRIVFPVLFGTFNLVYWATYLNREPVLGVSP
Procedure, shortened: (§1)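 Human α2β2γ2L cDNAs, 1.5 ng total in 30 nL at a 1:1:1 ratio, injected into the animal pole of oocytes. Oocytes held at 15 °C in supplemented modified Barth's solution, pH 7.5. Readout was % potentiation of Cl- current from concentration-response curves.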

[2] = target: GABA A receptor alpha-2/beta-2/gamma-2 (Homo sapiens) (UniProt P47870+P18507+P47869); assay: Maximal efficacy for GABA-evoked chloride currents mediated by human Gamma-aminobutyric acid GABA-A receptor alpha2-beta2-gamma2L expressed in Xenopus oocytes; assay type: cell-based; settings: Oocyte
Procedure, shortened: as §1, with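 “7.5. Compounds were applied for 60 s together with GABA at EC10 (10% of the 10 mM GABA maximum), final DMSO ≤0.1%.” for “7.5.”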

[3] = Effective concentration required for reversible loss of righting reflex in Xenopus laevis tadpoles; assay type: functional, Tadpole

SMILES	EC50 [1]	Maximal efficacy [2]	EC50 [3]
CCOC(=O)c1cn(-c2ccc(Cl)cc2Cl)c(-c2ccc(N)cc2)n1	4.3 µM	406%	
CCCC(C)C1(CC)C(=O)NC(=O)NC1=O (stereo unspecified) [PENTOBARBITAL]	50 µM	214%	
CCOC(=O)c1cn(-c2ccc(Cl)cc2Cl)c(-c2ccc(OC)cc2)n1	1.9 µM	362%	
O=C(O)c1cn(-c2ccc(Cl)cc2Cl)c(-c2ccc(Cl)cc2)n1	8.7 µM	256%	
CCOC(=O)c1cn(-c2ccccc2)c(-c2ccc(Cl)cc2)n1	4.2 µM	458%	
COC(=O)c1cn(-c2ccc(Cl)cc2Cl)c(-c2ccc(Br)cc2)n1	3.4 µM	258%	
CCOC(=O)c1cn(-c2ccccc2)c(-c2ccc(C)cc2)n1	4.1 µM	625%	
CCOC(=O)c1cn(-c2ccccc2)c(-c2ccccc2)n1	6.4 µM	638%	
CCCOC(=O)c1cn(-c2ccc(Cl)cc2Cl)c(-c2ccc(Br)cc2)n1	1.7 µM	537%	
CCOC(=O)c1cn(-c2ccc(Cl)cc2Cl)c(-c2ccc([N+](=O)[O-])cc2)n1	2.4 µM	413%	
CCOC(=O)c1cn(-c2ccc(Cl)c(Cl)c2)c(-c2ccc(Cl)cc2)n1	2.3 µM	521%	
CC(C)c1cccc(C(C)C)c1O [PROPOFOL]	11.2 µM	461%	1.9 µM
CCOC(=O)c1cn(-c2ccc(Cl)cc2)c(-c2ccc(Cl)cc2)n1	1.5 µM	302%	
CN1CCN(C(=O)c2cn(-c3ccc(Cl)cc3Cl)c(-c3ccc(Cl)cc3)n2)CC1	1.3 µM	58.2%	
CCOC(=O)c1cn(-c2ccc(Cl)cc2Cl)c(-c2ccc(I)cc2)n1	0.45 µM	180%	
CCOC(=O)c1cn(-c2ccc(F)cc2)c(-c2ccc(F)cc2)n1	3.1 µM	569%	
CCOC(=O)c1cncn1[C@H](C)c1ccccc1 [ETOMIDATE]		501%	2.3 µM
CCOC(=O)c1cn(-c2ccc(Cl)cc2Cl)c(-c2ccccc2)n1	1.8 µM	508%	
O=C(OCCN1CCCCC1)c1cn(-c2ccc(Cl)cc2Cl)c(-c2ccc(Br)cc2)n1		-14%	
CCN(CC)C(=O)c1cn(-c2ccc(Cl)cc2Cl)c(-c2ccc(Cl)cc2)n1	4.4 µM	32.4%	
CCOC(=O)c1cn(-c2ccc(Cl)cc2Cl)c(-c2ccc(NC(C)=O)cc2)n1	19 µM	209%	
CCOC(=O)c1cn(-c2cccc(Cl)c2)c(-c2ccccc2)n1	3 µM	350%	
c1ccc(-c2nccn2-c2ccccc2)cc1		-5.3%	
CCOC(=O)c1cn(-c2ccccc2)c(-c2ccc(OC)cc2)n1	9.1 µM	369%	
Cc1cn(-c2ccccc2)c(-c2ccccc2)n1		-25%	
CCOC(=O)c1cn(-c2ccc(Cl)cc2Cl)c(-c2ccc(Br)cc2)n1	0.19 µM	388%	
CCOC(=O)c1cn(-c2ccc(Cl)cc2Cl)c(-c2ccc(Cl)cc2)n1	0.6 µM	390%	1.2 µM
CC(=O)[C@H]1CC[C@H]2[C@@H]3CC[C@H]4C[C@H](O)CC[C@]4(C)[C@H]3C(=O)C[C@]12C		322%	
CCOC(=O)c1cn(-c2ccc(Cl)cc2Cl)c(-c2ccc(C)cc2)n1	1 µM	568%	
